Laboratory results published in ChEMBL document CHEMBL1148650, “Synthesis and pharmacological evaluation of novel nitrobenzenic thromboxane modulators as antiplatelet agents acting on both the alpha and beta isoforms of the human thromboxane receptor” (J Med Chem, 2006).

What was measured:
Thromboxane A2 receptor [1] = target: T1, Thromboxane A2 receptor (Homo sapiens, UniProt P21731); experiment: Activity at TPalpha (short isoform) receptor expressed in HEK293 cells assessed as ability to antagonize U46619-mediated calcium ion mobilization; type: functional, cell-based
T1 sequence (P21731 whole entry): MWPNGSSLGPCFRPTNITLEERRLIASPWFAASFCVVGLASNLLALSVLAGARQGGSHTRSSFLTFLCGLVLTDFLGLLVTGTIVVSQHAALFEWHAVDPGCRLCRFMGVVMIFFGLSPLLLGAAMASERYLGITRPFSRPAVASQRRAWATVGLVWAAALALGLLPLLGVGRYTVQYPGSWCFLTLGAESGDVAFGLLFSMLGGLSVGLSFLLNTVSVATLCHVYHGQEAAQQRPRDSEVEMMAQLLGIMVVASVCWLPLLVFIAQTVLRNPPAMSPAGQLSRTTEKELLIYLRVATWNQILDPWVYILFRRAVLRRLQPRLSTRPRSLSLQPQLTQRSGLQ
Procedure, shortened: (§1)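 HEK293 cells stably overexpressing human TPα or TPβ. Cells were loaded 1 h with Fluo-4/AM (5 µg/mL) and washed in Krebs-HEPES pH 7.4 (150 000 cells/well). Compound (10^-5 to 10^-8 M final) was added 10 min before 1 µM U46619. Fluo-4 signal was calibrated by Triton X-100 and then EGTA (Kd 385 nM) for [Ca2+]i. IC50 is the concentration halving the [Ca2+]i rise.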

Thromboxane A2 receptor [2] = target: T1, Thromboxane A2 receptor; experiment: Displacement of [3H]SQ29,548 from TPalpha receptor (short isoform) expressed in COS7 cells
[3] = target: T2, Thromboxane A2 receptor (Homo sapiens) (UniProt P21731); experiment: Selectivity index, IC50 for TPalpha/IC50 for TPbeta in COS7 cells; type: cell-based; conditions: COS-7
T2 sequence (whole entry): T1 sequence (P21731 whole entry)
Procedure, shortened: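 Binding used 5 × 10^5 cells in 25 mM HEPES/125 mM NaCl/10 µM indomethacin, pH 7.4, with 10 nM [3H]SQ29,548 and compound at 10^-6 to 10^-11 M, in triplicate, for 30 min at 37 °C. Nonspecific binding: 10 µM unlabeled SQ29,548. Bound ligand was counted after filtration. Index = IC50 TPα/IC50 TPβ.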

[4] = target: T2, Thromboxane A2 receptor (Homo sapiens); experiment: Selectivity index, IC50 for TPalpha/IC50 for TPbeta in HEK293 cells; type: functional, cell-based
Procedure, shortened: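 Ratio of IC50 TPα to IC50 TPβ, both from the calcium assay in stably transfected HEK293 cells. Fluo-4-loaded cells were preincubated 10 min with compound (10^-5 to 10^-8 M), then stimulated with 1 µM U46619. IC50 is the concentration inhibiting 50% of the [Ca2+]i rise.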

Thromboxane A2 receptor [5] = target: T1, Thromboxane A2 receptor; experiment: Displacement of [3H]SQ-29548 from TPbeta receptor (long isoform) expressed in COS7 cells
[6] = target: T2, Thromboxane A2 receptor (Homo sapiens); experiment: Displacement of [3H]SQ-29548 from TPbeta receptor (long isoform) expressed in COS7 cells at 1 nM; conditions: COS-7
Thromboxane A2 receptor [7] = target: T1, Thromboxane A2 receptor; experiment: Activity at TPbeta (long isoform) receptor expressed in HEK293 cells assessed as ability to antagonize U46619-mediated calcium ion mobilization; type: functional, cell-based; procedure, shortened: as §1
[8] = target: T2, Thromboxane A2 receptor (Homo sapiens); experiment: Displacement of [3H]SQ29,548 from TPalpha receptor (short isoform) expressed in COS7 cells at 1 nM; conditions: COS-7
[9] = target: T2, Thromboxane A2 receptor (Homo sapiens); experiment: Displacement of [3H]SQ-29548 from TPbeta receptor (long isoform) expressed in COS7 cells at 1 uM; type: cell-based; conditions: COS-7
[10] = target: T2, Thromboxane A2 receptor (Homo sapiens); experiment: Displacement of [3H]SQ29,548 from TPalpha receptor (short isoform) expressed in COS7 cells at 1 uM; type: cell-based; conditions: COS-7

Compound	IC50 (Thromboxane A2 receptor [1]) [nM]	IC50 (Thromboxane A2 receptor [2]) [nM]	Ratio IC50 [3]	Ratio IC50 [4]	IC50 (Thromboxane A2 receptor [5]) [nM]	Activity [6] [%]	IC50 (Thromboxane A2 receptor [7]) [nM]	Activity [8] [%]	Activity [9] [%]	Activity [10] [%]
Cc1ccc(Nc2ccc([N+](=O)[O-])cc2S(=O)(=O)NC(=O)NC(C)(C)C)cc1	319	1.05	1.35	6.01	0.78	53.6	53.1	49.5	–	–
CCCCCNC(=O)NS(=O)(=O)c1cc([N+](=O)[O-])ccc1Sc1ccc(C)cc1	–	–	–	–	–	43	–	38.5	–	–
CCCCCCNC(=O)NS(=O)(=O)c1cc([N+](=O)[O-])ccc1NC1CCCCC1	81.2	0.71	0.67	1.76	1.07	42.5	46.2	44.2	–	–
CCCCCNC(=O)NS(=O)(=O)c1cc([N+](=O)[O-])ccc1Nc1cc(C)ccc1C	–	–	–	–	–	33.1	–	28.6	–	–
CCCCCNC(=O)NS(=O)(=O)c1cc([N+](=O)[O-])ccc1Nc1ccc(Cl)cc1	–	–	–	–	–	52.7	–	48.9	–	–
CCCCCNC(=O)NS(=O)(=O)c1cc([N+](=O)[O-])ccc1Nc1cccc(C)c1	60.4	1.01	0.23	1.33	4.43	35.8	45.5	48.5	–	–
CCCCCNC(=O)NS(=O)(=O)c1cc([N+](=O)[O-])ccc1Nc1ccccc1C	–	–	–	–	–	45.3	–	45.3	–	–
CCCCCNC(=O)NS(=O)(=O)c1cc([N+](=O)[O-])ccc1Nc1c(C)cccc1C	80.7	1.52	1.03	1.71	1.48	54	47.1	36.5	–	–
CCCCCNC(=O)NS(=O)(=O)c1cc([N+](=O)[O-])ccc1Nc1ccc(Br)c(C)c1	126	1.82	3.11	2.92	0.58	49.9	43.2	32.1	–	–
Cc1ccc(Sc2ccc([N+](=O)[O-])cc2S(=O)(=O)NC(=O)NC(C)(C)C)cc1	294	0.77	0.44	5.32	1.74	37.7	55.2	47	–	–
CCCCCNC(=O)NS(=O)(=O)c1cc([N+](=O)[O-])ccc1Sc1ccc(Cl)cc1	–	–	–	–	–	21.3	–	24.7	–	–
CCCCCNC(=O)NS(=O)(=O)c1cc([N+](=O)[O-])ccc1Nc1ccc(C)cc1	50	2.65	0.75	3.69	3.53	34.2	13.6	39.6	–	–
Cc1ccc(Nc2ccc([N+](=O)[O-])cc2S(=O)(=O)NC(=O)N2CCCCC2)cc1	64.8	0.46	0.68	1.68	0.68	54.2	38.5	46.2	–	–
CCCCCNC(=O)NS(=O)(=O)c1cc([N+](=O)[O-])ccc1Oc1ccccc1C	–	–	–	–	–	36.8	–	35.2	–	–
CCCCCCCCNC(=O)NS(=O)(=O)c1cc([N+](=O)[O-])ccc1NC1CCCCC1	–	–	–	–	–	24.1	–	17.1	–	–
CCC(C)NC(=O)NS(=O)(=O)c1cc([N+](=O)[O-])ccc1Nc1c(C)cccc1C (stereo not drawn)	–	–	–	–	–	–	–	–	42.5	48.4
CCCCCCNC(=O)NS(=O)(=O)c1cc([N+](=O)[O-])ccc1Oc1ccc(C)cc1	526	0.72	0.45	9	1.58	46.1	58.5	55.2	–	–
CCCCCNC(=O)NS(=O)(=O)c1cc([N+](=O)[O-])ccc1Oc1cccc(C)c1	–	–	–	–	–	22.8	–	20.1	–	–
Cc1ccc(Nc2ccc([N+](=O)[O-])cc2S(=O)(=O)NC(=O)NCc2ccccc2)cc1	64.5	1.9	1.62	1.43	1.17	49.3	45	32.9	–	–
